Measurements from BindingDB's records for doi:10.1021/jm800913d (National Institute On Drug Abuse, 2008).

What was measured:
[1] = target: Kappa-type opioid receptor (Homo sapiens, UniProt P41145); assay: Displacement of [125I]IOXY from human recombinant kappa opioid receptor expressed in CHO cells
Procedure, shortened: (§1)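 Radioligand displacement run in CHO cells stably transfected to express the μ-, δ- or κ-opioid receptor, each receptor in its own line. The method follows the authors' earlier procedure. Each value comes from n=3 determinations.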

[2] = target: Delta-type opioid receptor (Homo sapiens, UniProt P41143); assay: Displacement of [125I]IOXY from human recombinant delta opioid receptor expressed in CHO cells; procedure, shortened: as §1
Sequence of Delta-type opioid receptor (P41143 whole entry): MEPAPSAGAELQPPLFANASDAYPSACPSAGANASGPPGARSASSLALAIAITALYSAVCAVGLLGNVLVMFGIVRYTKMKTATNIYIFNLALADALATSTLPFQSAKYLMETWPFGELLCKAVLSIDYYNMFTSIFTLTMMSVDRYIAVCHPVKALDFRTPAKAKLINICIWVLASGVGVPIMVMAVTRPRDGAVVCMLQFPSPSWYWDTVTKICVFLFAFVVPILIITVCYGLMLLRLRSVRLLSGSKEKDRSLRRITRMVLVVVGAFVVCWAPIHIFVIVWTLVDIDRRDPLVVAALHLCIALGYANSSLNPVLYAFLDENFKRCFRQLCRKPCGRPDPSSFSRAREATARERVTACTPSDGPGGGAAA

Mu-type opioid receptor = Mu-type opioid receptor (Homo sapiens, UniProt P35372); assay: Displacement of [125I]IOXY from human recombinant mu opioid receptor expressed in CHO cells; procedure, shortened: as §1
Sequence of Mu-type opioid receptor (P35372 whole entry): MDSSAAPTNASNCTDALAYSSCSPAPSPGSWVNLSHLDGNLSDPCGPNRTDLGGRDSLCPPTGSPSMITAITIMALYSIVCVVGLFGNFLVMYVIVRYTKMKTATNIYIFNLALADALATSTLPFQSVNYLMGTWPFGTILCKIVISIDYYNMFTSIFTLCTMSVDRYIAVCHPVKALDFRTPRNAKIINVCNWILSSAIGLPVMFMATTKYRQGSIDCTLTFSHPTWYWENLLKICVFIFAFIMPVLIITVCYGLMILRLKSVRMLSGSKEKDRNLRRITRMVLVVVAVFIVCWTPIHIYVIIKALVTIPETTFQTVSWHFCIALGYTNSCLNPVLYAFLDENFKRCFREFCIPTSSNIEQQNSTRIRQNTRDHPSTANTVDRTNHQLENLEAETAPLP

Sequence of Kappa-type opioid receptor (P41145 whole entry): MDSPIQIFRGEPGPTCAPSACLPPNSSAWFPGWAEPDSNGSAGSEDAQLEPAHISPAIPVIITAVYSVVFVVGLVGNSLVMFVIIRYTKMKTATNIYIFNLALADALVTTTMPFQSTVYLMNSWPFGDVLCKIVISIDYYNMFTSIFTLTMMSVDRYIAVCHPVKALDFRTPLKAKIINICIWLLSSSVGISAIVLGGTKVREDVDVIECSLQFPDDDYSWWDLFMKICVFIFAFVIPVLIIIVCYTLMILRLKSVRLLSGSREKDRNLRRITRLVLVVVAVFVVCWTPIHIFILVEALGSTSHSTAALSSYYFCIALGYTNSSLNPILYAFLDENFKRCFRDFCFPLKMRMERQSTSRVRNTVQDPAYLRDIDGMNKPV

With CN1C[C@@H]2Oc3ccc(O)cc3[C@@]23CCC[C@@H]1C3 [(3R*,6aS*,11aR*)-1,3,4,5,6,11a-Hexahydro-2-methyl-2H-3,6a-methanobenzofuro[2,3-c]azocin-8-ol] the Ki [1] was 620 nM and the Ki [2] was 2780 nM.
With CN1C[C@@H]2Oc3c(O)cccc3[C@@]23CCC[C@@H]1C3 [(3R*,6aS*,11aR*)-1,3,4,5,6,11a-Hexahydro-2-methyl-2H-3,6amethanobenzofuro[2,3-c]azocin-10-ol] the Ki [1] was 4820 nM and the Ki [2] was 3430 nM.
For Oc1cccc2c1O[C@H]1CN(CCc3ccccc3)[C@@H]3CCC[C@]21C3 [(3R*,6aS*,11aR*)-1,3,4,5,6,11a-Hexahydro-2-phenethyl-2H-3,6a-methanobenzofuro [2,3-c]azocin-10-ol], the Ki (Mu-type opioid receptor) was 560 nM, the Ki [1] was 200 nM and the Ki [2] was 2840 nM.
With CN1CC[C@@]23C[C@@H]1CC[C@H]2Oc1c(O)cccc13 [(4R*,6aS*,11bR*)-2,3,4,5,6,6a-Hexahydro-3-methyl-1H-4,11b-methanobenzofuro[3,2-d]azocine-8-ol] the Ki (Mu-type opioid receptor) was 3210 nM and the Ki [1] was 910 nM.
In the case of CN1CC[C@@]23C[C@@H]1CC[C@H]2Oc1ccc(O)cc13 [(4R*,6aS*,11bR*)-2,3,4,5,6,6a-Hexahydro-3-methyl-1H-4,11bmethanobenzofuro[3,2-d]azocine-10-ol], the Ki (Mu-type opioid receptor) is reported as > 10000 nM and the Ki [2] is reported as > 10000 nM.
With Oc1cccc2c1O[C@@H]1CC[C@H]3C[C@@]21CCN3CCc1ccccc1 [(4R*,6aS*,11bR*)-2,3,4,5,6,6a-Hexahydro-3-phenethyl-1H-4,11b-methanobenzofuro[3,2-d]azocine-8-ol] the Ki (Mu-type opioid receptor) was 190 nM, the Ki [1] was 26 nM and the Ki [2] was 3710 nM.
Oc1ccc2c(c1)[C@@]13CCN(CCc4ccccc4)[C@@H](CC[C@H]1O2)C3 [(4R*,6aS*,11bR*)-2,3,4,5,6,6a-Hexahydro-3-phenethyl-1H-4,11b-methanobenzofuro[3,2-d]azocine-10-ol] was tested, and the Ki (Mu-type opioid receptor) was 740 nM, the Ki [1] was 78 nM and the Ki [2] was 4760 nM.
